Results: ChEMBL document CHEMBL1127046, “Antitumor agents. 3. Synthesis and biological activity of 4 beta-alkyl derivatives containing hydroxy, amino, and amido groups of 4'-O-demethyl-4-desoxypodophyllotoxin as antitumor agents” (J Med Chem, 1993)

Columns and labels:
[1] = test system: Lewis lung carcinoma cell line; assay: Percentage inhibition of tumor growth at the Lewis lung dose of 1.3 (mg/kg/ day); format: functional, Mus musculus
Procedure, shortened: (§1)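 Lewis lung carcinoma fragments (2 mm3) implanted sc into male BDF1 mice (5 weeks) on day 0. Compound given iv on days 4–8, in saline or saline with 3.5% DMSO and 6.5% Tween 80. Seven mice per group, 10 controls. Percent inhibition from mean tumour weight versus control on day 17; p<0.05, 0.01 or 0.001 versus control.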

COLO 320DM [2] = assay: Inhibition of growth of colon cancer COLO 320DM cell line; format: functional; conditions: Homo sapiens, read-out: ED50 (the source's name)
Procedure, shortened: (§2)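 Cells were seeded and cultured for 24 h, then exposed to drug for 96 or 4 h. Cells were counted by hemocytometer. IC50 is the concentration giving a 50% reduction in cell number relative to control.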

L1210 [3] = assay: Antitumor activity in vivo expressed as the percentage increase in life span at the dose of 2.5 (mg/kg/day); format: functional, Mus musculus
SBC-3 = assay: Inhibition of growth of lung small cell carcinoma SBC-3 cell line; format: functional; conditions: Homo sapiens, read-out: ED50 (the source's name)
Procedure, shortened: (§3)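 Human tumour cell lines plated and grown 24 h in a CO2 incubator, then exposed to compound for 96 or 4 h. Cells counted by hemocytometer. IC50 is the concentration giving 50% reduction in cell number versus untreated control.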

[4] = test system: Lewis lung carcinoma cell line; assay: Percentage inhibition of tumor growth at the Lewis lung dose of 2.3 (mg/kg/ day); format: functional, Mus musculus; procedure, shortened: as §1
P388 [5] = assay: Antitumor activity in vivo expressed as the percentage increase in life span at the P388 dose of 2.3 (mg/kg/day); format: functional, Mus musculus
Procedure, shortened: (§4)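 P388 leukaemia, 1 × 10^6 cells given sc to male CDF1 mice (5 weeks old) on day 0. Drug was dosed iv on days 1–5 in saline with 3.5% DMSO and 6.5% Tween 80. Groups had 7 mice; controls had 10. ILS was calculated from mean survival time of treated versus control mice, excluding 30-day survivors.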

[6] = test system: Lewis lung carcinoma cell line; assay: Increased life span at the dose of 2.3 (mg/kg/day); format: functional, Mus musculus
ACHN = assay: Inhibition of growth of renal cancer ACHN cell line; format: functional; conditions: Homo sapiens, read-out: ED50 (the source's name); procedure, shortened: as §3
[7] = Inhibition of growth of renal cancer G-402 cell line; format: functional; conditions: Homo sapiens, read-out: ED50 (the source's name); procedure, shortened: as §3
[8] = test system: Lewis lung carcinoma cell line; assay: Mean body weight change after inoculation of 3.2 x 10 e 5 cells iv and administration of compounds iv from days 1-5 at the dose of 2.3 (mg/kg/day); format: functional, Mus musculus
Procedure, shortened: (§5)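 Male BDF1 mice (5 weeks) given 3.2 x 10^5 Lewis lung carcinoma cells iv on day 0, then dosed iv on days 1–5. Seven mice per group, 14 controls. Mean body weight change (g) taken from day 0 to day 6.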

P388 [9] = assay: Cytotoxicity against P388 leukemia; format: functional, cell-based; conditions: Mus musculus
Tubulin = Tubulin (Bos taurus, UniProt Q6B856+Q862L2+Q862F3); assay: Drug concentration needed to produce a 50% reduction of bovine brain tubulin polymerization relative to the control
[10] = test system: Lewis lung carcinoma cell line; assay: Increased life span at the dose of 0.77 (mg/kg/day); format: functional, Mus musculus
P388 [11] = assay: Antitumor activity in vivo expressed as the percentage increase in life span at the P388 dose of 0.8 (mg/kg/day); format: functional, Mus musculus; procedure, shortened: as §4
[12] = Inhibition of growth of hepatoma HLF cell line; format: functional; conditions: Homo sapiens, read-out: ED50 (the source's name); procedure, shortened: as §2
[13] = test system: Lewis lung carcinoma cell line; assay: Mean body weight change after inoculation of 3.2 x 10 e 5 cells iv and administration of compounds iv from days 1-5 at the dose of 0.77 (mg/kg/day); format: functional, Mus musculus; procedure, shortened: as §5
[14] = Inhibition of growth of lung small cell carcinoma RERF-LC-MA cell line; format: functional; conditions: Homo sapiens; read-out: ED50 (the source's name); procedure, shortened: as §2
[15] = test system: Lewis lung carcinoma cell line; assay: Percentage inhibition of tumor growth at the Lewis lung dose of 4 (mg/kg/ day); format: functional, Mus musculus; procedure, shortened: as §1
[16] = Inhibition of DNA topoisomerase II from rat liver measured as 50% reduction in the amount of minicircle DNA relative to the control
[17] = Inhibition of growth of lung non-small cell carcinoma PC-7 cell line; format: functional; conditions: Homo sapiens, read-out: ED50 (the source's name); procedure, shortened: as §2
[18] = test system: Lewis lung carcinoma cell line; assay: Increased life span at the dose of 4 (mg/kg/day) (number of survivors); format: functional, Mus musculus
A549 = assay: Inhibition of growth of lung non-small cell carcinoma A-549 cell line; format: functional; conditions: Homo sapiens, read-out: ED50 (the source's name); procedure, shortened: as §2
[19] = test system: Lewis lung carcinoma cell line; assay: Mean body weight change after inoculation of 3.2 x 10 e 5 cells iv and administration of compounds iv from days 1-5 at the dose of 7 (mg/kg/day); format: functional, Mus musculus; procedure, shortened: as §5
[20] = test system: Lewis lung carcinoma cell line; assay: Increased life span at the dose of 1.3 (mg/kg/day); format: functional, Mus musculus
[21] = test system: Lewis lung carcinoma cell line; assay: Mean body weight change after inoculation of 3.2 x 10 e 5 cells iv and administration of compounds iv from days 1-5 at the dose of 4 (mg/kg/day); format: functional, Mus musculus; procedure, shortened: as §5
[22] = test system: Lewis lung carcinoma cell line; assay: Increased life span at the dose of 7 (mg/kg/day); format: functional, Mus musculus
Homo sapiens = organism: Homo sapiens; assay: Inhibition of growth of hepatoma HLE cell line; format: functional; conditions: read-out: ED50 (the source's name); procedure, shortened: as §2
P388 [23] = assay: Antitumor activity in vivo expressed as the percentage increase in life span at the P388 dose of 1.3 (mg/kg/day); format: functional, Mus musculus; procedure, shortened: as §4
[24] = Inhibition of growth of colon carcinoma COLO 2-1 cell line; format: functional; conditions: Homo sapiens, read-out: ED50 (the source's name); procedure, shortened: as §2
L1210 [25] = assay: The number of mice survived for 30 days at the dose of 2.5 (mg/kg/day); format: functional, Mus musculus
[26] = test system: Lewis lung carcinoma cell line; assay: Increased life span at the lewis lung dose of 0.44 (mg/kg/day); format: functional, Mus musculus
[27] = test system: Lewis lung carcinoma cell line; assay: Mean body weight change after inoculation of 3.2 x 10 e 5 cells iv and administration of compounds iv from days 1-5 at the dose of 0.44 (mg/kg/day); format: functional, Mus musculus; procedure, shortened: as §5
[28] = test system: Lewis lung carcinoma cell line; assay: Mean body weight change after inoculation of 3.2 x 10 e 5 cells iv and administration of compounds iv from days 1-5 at the dose of 0.25 (mg/kg/day); format: functional, Mus musculus; procedure, shortened: as §5
COLO 320DM [29] = assay: Inhibition of growth of colon carcinoma COLO 320DM cell line; format: functional; conditions: Homo sapiens, read-out: ED50 (the source's name); procedure, shortened: as §2
[30] = test system: Lewis lung carcinoma cell line; assay: Increased life span at the lewis lung dose of 0.25 (mg/kg/day); format: functional, Mus musculus
P388 [31] = assay: Antitumor activity in vivo expressed as the percentage increase in life span at the P388 dose of 0.3 (mg/kg/day); format: functional, Mus musculus; procedure, shortened: as §4
[32] = test system: Lewis lung carcinoma cell line; assay: Percentage inhibition of tumor growth at the lewis lung dose of 2.3 (mg/kg/ day); (p<0001); format: functional, Mus musculus; procedure, shortened: as §1
[33] = test system: Lewis lung carcinoma cell line; assay: Increased life span at the lewis lung dose of 1.3 (mg/kg/day); format: functional, Mus musculus
[34] = test system: Lewis lung carcinoma cell line; assay: Percentage inhibition of tumor growth at the lewis lung dose of 0.3 (mg/kg/ day); format: functional, Mus musculus; procedure, shortened: as §1
[35] = test system: Lewis lung carcinoma cell line; assay: Mean body weight change after inoculation of 3.2 x 10 e 5 cells iv and administration of compounds iv from days 1-5 at the dose of 1.3 (mg/kg/day); format: functional, Mus musculus; procedure, shortened: as §5
[36] = test system: Lewis lung carcinoma cell line; assay: Increased life span at the lewis lung dose of 0.77 (mg/kg/day); format: functional, Mus musculus
L1210 [37] = assay: The number of mice survived for 30 days at the dose of 1.3 (mg/kg/day); format: functional, Mus musculus
[38] = test system: Lewis lung carcinoma cell line; assay: Percentage inhibition of tumor growth at the lewis lung dose of 1.3 (mg/kg/ day); (p<0001); format: functional, Mus musculus; procedure, shortened: as §1
P388 [39] = assay: Antitumor activity in vivo expressed as the percentage increase in life span at the P388 dose of 0.4 (mg/kg/day); format: functional, Mus musculus; procedure, shortened: as §4
L1210 [40] = assay: Antitumor activity in vivo expressed as the percentage increase in life span at the dose of 1.3 (mg/kg/day); format: functional, Mus musculus
[41] = test system: Lewis lung carcinoma cell line; assay: Antitumor activity in vivo expressed as the percentage increase in life span at the lewis lung dose of 4 (mg/kg/day); format: functional, Mus musculus
[42] = test system: Lewis lung carcinoma cell line; assay: Antitumor activity in vivo expressed as the percentage increase in life span at the lewis lung dose of 1.3 (mg/kg/day); format: functional, Mus musculus
[43] = test system: Lewis lung carcinoma cell line; assay: Percentage inhibition of tumor growth at the dose of 4 (mg/kg/ day); format: functional, Mus musculus; procedure, shortened: as §1
P388 [44] = assay: Increased life span at the P388 dose of 2.3 (mg/kg/day); format: functional, Mus musculus; procedure, shortened: as §4
[45] = test system: Lewis lung carcinoma cell line; assay: Percentage inhibition of tumor growth at the dose of 2.3 (mg/kg/ day); format: functional, Mus musculus; procedure, shortened: as §1
P388 [46] = assay: Increased life span at the P388 dose of 1.3 (mg/kg/day); format: functional, Mus musculus; procedure, shortened: as §4
[47] = test system: Lewis lung carcinoma cell line; assay: Antitumor activity in vivo expressed as the percentage increase in life span at the lewis lung dose of 0.77 (mg/kg/day); format: functional, Mus musculus
P388 [48] = assay: Increased life span at the P388 dose of 0.8 (mg/kg/day); format: functional, Mus musculus; procedure, shortened: as §4
[49] = test system: Lewis lung carcinoma cell line; assay: Antitumor activity in vivo expressed as the percentage increase in life span at the lewis lung dose of 2.3 (mg/kg/day); format: functional, Mus musculus

SMILES | ILS max (L1210 [3]) [%] | EC50 (SBC-3) [µg/mL] | EC50 (ACHN) [µg/mL] | EC50 [7] [µg/mL] | bwc [8] [g] | IC50 (P388 [9]) [µM] | IC50 (Tubulin) [µM] | ILS max (P388 [11]) [%] | EC50 [12] [µg/mL] | bwc [13] [g] | EC50 [14] [µg/mL] | IC50 [16] [µM] | EC50 [17] [µg/mL] | EC50 (A549) [µg/mL] | bwc [21] [g] | EC50 (Homo sapiens) [µg/mL] | EC50 [24] [µg/mL] | Survivors (L1210 [25]) | EC50 (COLO 320DM [29]) [µg/mL] | bwc [35] [g] | other results
COc1cc([C@@H]2c3cc4c(cc3[C@@H](CCN3CCC(N5CCCCC5)CC3)C3COC(=O)[C@@H]32)OCO4)cc(OC)c1O.Cl.Cl (some centres not stated) | 102 | 0.16 | 1.1 | 0.18 | -0.5 | 0.0033 | > 167 | 143 | 2.7 | 0.3 | 35 | 29.8 | 4 | 1 | -1.6 | 0.31 | 13 | 6 |  |  | Inhibition [1]: 40%; EC50 (COLO 320DM [2]): 2.1 µg/mL; Inhibition [4]: 50%; ILS max (P388 [5]): 231%; ILS max [6]: 133%; ILS max [10]: 43%; Inhibition [15]: 91%; ILS max [18]: -13%; bwc [19]: -4.1 g; ILS max [20]: 63%; ILS max [22]: -44%; ILS max (P388 [23]): 202%
COc1cc([C@@H]2c3cc4c(cc3[C@@H](CCN3CCN(C)CC3)C3COC(=O)[C@@H]32)OCO4)cc(OC)c1O.Cl.Cl (some centres not stated) |  | 0.28 | 2 | 0.25 |  | 0.003 | > 132 | 182 | 1.6 | -0.9 | 5.8 | 33.6 | 2.9 | 0.76 |  | 0.13 | 9.3 |  | 0.99 | -3.3 | ILS max [26]: 67%; bwc [27]: 0.3 g; bwc [28]: 0.9 g; ILS max [30]: 24%; ILS max (P388 [31]): 67%; Inhibition [32]: 96%; ILS max [33]: 127%; Inhibition [34]: 37%; ILS max [36]: 91%; Survivors (L1210 [37]): 1; Inhibition [38]: 81%; ILS max (P388 [39]): 112%; ILS max (L1210 [40]): 140%
COc1cc([C@@H]2c3cc4c(cc3[C@@H](CCN(C)CCN(C)C)C3COC(=O)[C@@H]32)OCO4)cc(OC)c1O.Cl.Cl (some centres not stated) | 103 | 0.41 | 2 | 0.33 | -0.7 | 0.001 | > 99 |  | 2.8 | 0.44 | 14 | 32.5 | 3.5 | 0.82 | -2.9 | 0.23 | 13 | 6 | 2 | 0.2 | ILS max [41]: 209%; ILS max [42]: 72%; Inhibition [43]: 95%; ILS max (P388 [44]): 236%; Inhibition [45]: 51%; ILS max (P388 [46]): 196%; ILS max [47]: 38%; ILS max (P388 [48]): 116%; ILS max [49]: 90%
